{"source": "ChEMBL document CHEMBL1131415", "about": "“Structure-activity relationships for antiplasmodial activity among 7-substituted 4-aminoquinolines” (J Med Chem, 1998)", "assay_type_in_all_cases": "functional, organism-based", "key": {"[1]": {"system": "Plasmodium falciparum", "assay": "In vitro antiplasmodial activity against chloroquine-sensitive Plasmodium falciparum Haiti 135", "summary_of_the_method": "(§1)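 Cloned P. falciparum (chloroquine-susceptible Haiti-13524 or chloroquine-resistant Indochina I), synchronous early ring stage, 2% red cell suspension at 0.2% parasitemia. Exposed to varying AQ concentrations 48 h, then same concentrations plus 0.5 µCi 3H-hypoxanthine for additional 18 h. IC50 from linear regression of percent inhibition of 3H-hypoxanthine accumulation vs log concentration; triplicate determinations, chloroquine control.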"}, "[2]": {"system": "Plasmodium falciparum", "assay": "In vitro anti-plasmodial activity against chloroquine-resistant Plasmodium falciparum Indochina I", "summary_of_the_method": "as §1"}, "[3]": {"system": "Plasmodium falciparum", "assay": "In vitro antiplasmodial activity against chloroquine-resistant Plasmodium falciparum Indochina I", "summary_of_the_method": "as §1"}}}
{"smiles": "CCN(CC)CCCCCCCCCCNc1ccnc2cc(F)ccc12", "values": [{"measurement": "IC50", "setting": "[1]", "result": 0.007, "unit": "µM"}, {"measurement": "IC50", "setting": "[2]", "result": 0.04, "unit": "µM"}]}
{"smiles": "CCN(CC)CCCNc1ccnc2cc(Br)ccc12", "values": [{"measurement": "IC50", "setting": "[1]", "result": 0.004, "unit": "µM"}, {"measurement": "IC50", "setting": "[3]", "result": 0.006, "unit": "µM"}]}
{"smiles": "CCN(CC)CCCCCNc1ccnc2cc(Cl)ccc12", "values": [{"measurement": "IC50", "setting": "[1]", "result": 0.006, "unit": "µM"}, {"measurement": "IC50", "setting": "[3]", "result": 0.058, "unit": "µM"}]}
{"smiles": "CCN(CC)CCCNc1ccnc2cc(F)ccc12", "values": [{"measurement": "IC50", "setting": "[1]", "result": 0.023, "unit": "µM"}, {"measurement": "IC50", "setting": "[3]", "result": 0.12, "unit": "µM"}]}
{"smiles": "CCN(CC)CCCC(C)Nc1ccnc2cc(C(F)(F)F)ccc12", "note": "(stereo not drawn)", "values": [{"measurement": "IC50", "setting": "[1]", "result": 0.016, "unit": "µM"}, {"measurement": "IC50", "setting": "[3]", "result": 0.045, "unit": "µM"}]}
{"smiles": "CCN(CC)CCCCCCCCCCNc1ccnc2cc(I)ccc12", "values": [{"measurement": "IC50", "setting": "[1]", "result": 0.006, "unit": "µM"}, {"measurement": "IC50", "setting": "[2]", "result": 0.016, "unit": "µM"}]}
{"smiles": "CCN(CC)CC(C)Nc1ccnc2cc(C(F)(F)F)ccc12", "note": "(stereo not drawn)", "values": [{"measurement": "IC50", "setting": "[1]", "result": 0.05, "unit": "µM"}, {"measurement": "IC50", "setting": "[3]", "result": 0.05, "unit": "µM"}]}
{"smiles": "CCN(CC)CC(C)Nc1ccnc2cc(I)ccc12", "note": "(stereo not drawn)", "values": [{"measurement": "IC50", "setting": "[1]", "result": 0.007, "unit": "µM"}, {"measurement": "IC50", "setting": "[3]", "result": 0.007, "unit": "µM"}]}
{"smiles": "CCN(CC)CC(C)Nc1ccnc2cc(Br)ccc12", "note": "(stereo not drawn)", "values": [{"measurement": "IC50", "setting": "[1]", "result": 0.011, "unit": "µM"}, {"measurement": "IC50", "setting": "[3]", "result": 0.012, "unit": "µM"}]}
{"smiles": "CCN(CC)CCCCCCCCCCNc1ccnc2cc(C(F)(F)F)ccc12", "values": [{"measurement": "IC50", "setting": "[1]", "result": 0.01, "unit": "µM"}, {"measurement": "IC50", "setting": "[2]", "result": 0.02, "unit": "µM"}]}
{"smiles": "CCN(CC)CCCCCCCCCCNc1ccnc2cc(Br)ccc12", "values": [{"measurement": "IC50", "setting": "[1]", "result": 0.006, "unit": "µM"}, {"measurement": "IC50", "setting": "[2]", "result": 0.017, "unit": "µM"}]}
{"smiles": "CCN(CC)CC(C)Nc1ccnc2cc(OC)ccc12", "note": "(stereo not drawn)", "values": [{"measurement": "IC50", "setting": "[1]", "result": 0.094, "unit": "µM"}, {"measurement": "IC50", "setting": "[3]", "result": 0.18, "unit": "µM"}]}
{"smiles": "CCN(CC)CCNc1ccnc2cc(OC)ccc12", "values": [{"measurement": "IC50", "setting": "[1]", "result": 0.048, "unit": "µM"}, {"measurement": "IC50", "setting": "[3]", "result": 0.155, "unit": "µM"}]}
{"smiles": "CCN(CC)CCCC(C)Nc1ccnc2cc(OC)ccc12", "note": "(stereo not drawn)", "values": [{"measurement": "IC50", "setting": "[1]", "result": 0.055, "unit": "µM"}, {"measurement": "IC50", "setting": "[3]", "result": 3, "unit": "µM"}]}
{"smiles": "CCN(CC)CCNc1ccnc2cc(F)ccc12", "values": [{"measurement": "IC50", "setting": "[1]", "result": 0.035, "unit": "µM"}, {"measurement": "IC50", "setting": "[3]", "result": 0.06, "unit": "µM"}]}
{"smiles": "CCN(CC)CCCCCCCCCCCCNc1ccnc2cc(F)ccc12", "values": [{"measurement": "IC50", "setting": "[1]", "result": 0.008, "unit": "µM"}, {"measurement": "IC50", "setting": "[2]", "result": 0.025, "unit": "µM"}]}
{"smiles": "CCN(CC)CCCNc1ccnc2cc(OC)ccc12", "values": [{"measurement": "IC50", "setting": "[1]", "result": 0.15, "unit": "µM"}, {"measurement": "IC50", "setting": "[3]", "result": 0.9, "unit": "µM"}]}
{"smiles": "CCN(CC)CC(C)Nc1ccnc2cc(Cl)ccc12", "note": "(stereo not drawn)", "values": [{"measurement": "IC50", "setting": "[1]", "result": 0.008, "unit": "µM"}, {"measurement": "IC50", "setting": "[3]", "result": 0.01, "unit": "µM"}]}
{"smiles": "CCN(CC)CCCCCCCCCCCCNc1ccnc2cc(OC)ccc12", "values": [{"measurement": "IC50", "setting": "[1]", "result": 0.017, "unit": "µM"}, {"measurement": "IC50", "setting": "[2]", "result": 0.09, "unit": "µM"}]}
{"smiles": "CCN(CC)CCCC(C)Nc1ccnc2cc(F)ccc12", "note": "(stereo not drawn)", "values": [{"measurement": "IC50", "setting": "[1]", "result": 0.02, "unit": "µM"}, {"measurement": "IC50", "setting": "[3]", "result": 0.5, "unit": "µM"}]}
{"smiles": "CCN(CC)CCCNc1ccnc2cc(C(F)(F)F)ccc12", "values": [{"measurement": "IC50", "setting": "[1]", "result": 0.015, "unit": "µM"}, {"measurement": "IC50", "setting": "[3]", "result": 0.018, "unit": "µM"}]}
{"smiles": "CCN(CC)CCCCNc1ccnc2cc(Cl)ccc12", "values": [{"measurement": "IC50", "setting": "[1]", "result": 0.005, "unit": "µM"}, {"measurement": "IC50", "setting": "[3]", "result": 0.051, "unit": "µM"}]}
{"smiles": "CCN(CC)CCNc1ccnc2cc(C(F)(F)F)ccc12", "values": [{"measurement": "IC50", "setting": "[1]", "result": 0.03, "unit": "µM"}, {"measurement": "IC50", "setting": "[3]", "result": 0.041, "unit": "µM"}]}
{"smiles": "CCN(CC)CCCCCCCCCCCCNc1ccnc2cc(Cl)ccc12", "values": [{"measurement": "IC50", "setting": "[1]", "result": 0.013, "unit": "µM"}, {"measurement": "IC50", "setting": "[2]", "result": 0.011, "unit": "µM"}]}
{"smiles": "CCN(CC)CCCC(C)Nc1ccnc2cc(I)ccc12", "note": "(stereo not drawn)", "values": [{"measurement": "IC50", "setting": "[1]", "result": 0.004, "unit": "µM"}, {"measurement": "IC50", "setting": "[3]", "result": 0.035, "unit": "µM"}]}
{"smiles": "CCN(CC)CCCNc1ccnc2cc(I)ccc12", "values": [{"measurement": "IC50", "setting": "[1]", "result": 0.003, "unit": "µM"}, {"measurement": "IC50", "setting": "[3]", "result": 0.004, "unit": "µM"}]}
{"smiles": "CCN(CC)CCCCCCCCCCCCNc1ccnc2cc(C(F)(F)F)ccc12", "values": [{"measurement": "IC50", "setting": "[1]", "result": 0.005, "unit": "µM"}, {"measurement": "IC50", "setting": "[2]", "result": 0.025, "unit": "µM"}]}
{"smiles": "CCN(CC)CCCCCCNc1ccnc2cc(Cl)ccc12", "values": [{"measurement": "IC50", "setting": "[1]", "result": 0.005, "unit": "µM"}, {"measurement": "IC50", "setting": "[3]", "result": 0.056, "unit": "µM"}]}
{"smiles": "CCN(CC)CCNc1ccnc2cc(Br)ccc12", "values": [{"measurement": "IC50", "setting": "[1]", "result": 0.007, "unit": "µM"}, {"measurement": "IC50", "setting": "[3]", "result": 0.007, "unit": "µM"}]}
{"smiles": "CCN(CC)CCCCCCCCCCNc1ccnc2cc(OC)ccc12", "values": [{"measurement": "IC50", "setting": "[1]", "result": 0.01, "unit": "µM"}, {"measurement": "IC50", "setting": "[2]", "result": 0.17, "unit": "µM"}]}
{"smiles": "CCN(CC)CCCCCCCCCCCCNc1ccnc2cc(Br)ccc12", "values": [{"measurement": "IC50", "setting": "[1]", "result": 0.008, "unit": "µM"}, {"measurement": "IC50", "setting": "[2]", "result": 0.018, "unit": "µM"}]}
{"smiles": "CCN(CC)CCNc1ccnc2cc(Cl)ccc12", "values": [{"measurement": "IC50", "setting": "[1]", "result": 0.007, "unit": "µM"}, {"measurement": "IC50", "setting": "[3]", "result": 0.005, "unit": "µM"}]}
{"smiles": "CCN(CC)CCNc1ccnc2cc(I)ccc12", "values": [{"measurement": "IC50", "setting": "[1]", "result": 0.006, "unit": "µM"}, {"measurement": "IC50", "setting": "[3]", "result": 0.006, "unit": "µM"}]}
{"smiles": "CCN(CC)CCCC(C)Nc1ccnc2cc(Br)ccc12", "note": "(stereo not drawn)", "values": [{"measurement": "IC50", "setting": "[1]", "result": 0.005, "unit": "µM"}, {"measurement": "IC50", "setting": "[3]", "result": 0.09, "unit": "µM"}]}
{"smiles": "CCN(CC)CCCCCCCCNc1ccnc2cc(Cl)ccc12", "values": [{"measurement": "IC50", "setting": "[1]", "result": 0.004, "unit": "µM"}, {"measurement": "IC50", "setting": "[2]", "result": 0.041, "unit": "µM"}]}
{"smiles": "CCN(CC)CCCCCCCCCCNc1ccnc2cc(Cl)ccc12", "values": [{"measurement": "IC50", "setting": "[1]", "result": 0.006, "unit": "µM"}, {"measurement": "IC50", "setting": "[2]", "result": 0.013, "unit": "µM"}]}
{"smiles": "CCN(CC)CCCNc1ccnc2cc(Cl)ccc12", "values": [{"measurement": "IC50", "setting": "[1]", "result": 0.005, "unit": "µM"}, {"measurement": "IC50", "setting": "[3]", "result": 0.006, "unit": "µM"}]}
{"smiles": "CCN(CC)CCCCCCCCCCCCNc1ccnc2cc(I)ccc12", "values": [{"measurement": "IC50", "setting": "[1]", "result": 0.01, "unit": "µM"}, {"measurement": "IC50", "setting": "[2]", "result": 0.02, "unit": "µM"}]}
{"smiles": "CCN(CC)CC(C)Nc1ccnc2cc(F)ccc12", "note": "(stereo not drawn)", "values": [{"measurement": "IC50", "setting": "[1]", "result": 0.03, "unit": "µM"}, {"measurement": "IC50", "setting": "[3]", "result": 0.06, "unit": "µM"}]}
